# Compounds with a hit are over-represented: about 2.6% of the library has one in this group of screens.
# PG9 binder = binds the HIV-1 gp120 antibody PG9 | TR-FRET gp120-PG9 antibody binding | inhibition, % at 6.7 µM | hit rate 0.43% among 360,000; in the data active means inhibition above about 8.5%
# NR2E3 ag-1 = activates human NR2E3 receptor | Q9Y5X4 | CHO-S Gal4-NCOR/VP16-NR2E3 two-hybrid, luciferase | inhibition of corepressor binding, % at 3.98 µM | hit rate 0.35% among 360,000 | AID 602229;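 active means inhibition above the mean of all tested compounds plus 3 SD, cut at about 70% in these data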;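 further: higher means lower luciferase signal from less NR2E3 corepressor binding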
# Target sequence (Q9Y5X4 whole entry, looked up, the tested form may be a part): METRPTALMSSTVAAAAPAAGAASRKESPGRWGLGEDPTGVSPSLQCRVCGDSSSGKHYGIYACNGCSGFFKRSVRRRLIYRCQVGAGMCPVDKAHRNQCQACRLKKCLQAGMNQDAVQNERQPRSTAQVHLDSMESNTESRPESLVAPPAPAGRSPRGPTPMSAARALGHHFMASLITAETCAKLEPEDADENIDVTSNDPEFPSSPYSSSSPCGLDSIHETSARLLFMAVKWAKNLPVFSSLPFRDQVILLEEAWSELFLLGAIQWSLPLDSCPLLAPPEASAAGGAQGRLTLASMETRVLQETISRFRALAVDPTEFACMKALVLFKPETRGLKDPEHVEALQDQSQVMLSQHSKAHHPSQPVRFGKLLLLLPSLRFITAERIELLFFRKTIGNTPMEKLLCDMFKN
# rCAG binder = binds r(CAG) RNA repeats; r(CAG) RNA repeat, TO-PRO-1 dye displacement fluorescence; inhibition, % at 3 µM; hit rate 1.3% among 370,000; AID 651821;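 active means inhibition above the plate cutoff, the mean of all test compounds on that plate plus 3 SD, cut at about 35% in these data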;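 further: higher means more dye released from RNA so lower well fluorescence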
# Rev-erbA mod = modulates human Rev-erb alpha binding to DNA; hit rate 0.79% among 370,000; Rev-erbα–FITC-DNA binding, fluorescence polarization, 90 min; activity, % at 10 µM;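 active means activity above about 14%, limit read from the data; passing the limit was not always enough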
# NR2E3 ag-2 = agonists of human nuclear receptor NR2E3. Q9Y5X4. GST-NR2E3/biotin-RetCOR TR-FRET, 1536-well. inhibition of corepressor binding, % at 4.78 µM. hit rate 0.12% among 320,000. AID 2300;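 active means percent inhibition above the cutoff of mean plus 3 SD of all tested compounds, set per screening campaign, cut at about 20% in these data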
#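 system = GST-tagged NR2E3 plus biotinylated RetCOR corepressor | input = 1.35 nM GST-NR2E3 | also added = 7 nM biotin-RetCOR | schedule = 5 h incubation at 4 °C | measured by = TR-FRET with europium anti-GST and streptavidin-D2, 340 nm excitation | read-out = percent loss of FRET ratio relative to control wells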
# rCAG binder conf = r(CAG) RNA repeat binding, confirmation | AID 652065 | shares compounds with rCAG binder | hit rate 70% among 4,300 | TO-PRO-1 dye displacement fluorescence | inhibition, % at 3 µM;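 active means inhibition above a per-plate cutoff, the mean inhibition of sample wells plus 3 SD, cut at about 35% in these data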;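 further: loss of TO-PRO-1 fluorescence as compound displaces dye from 1x1 AA loop RNA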
# dCAG dye counter = disrupts DNA CAG TO-PRO-1 complex, flagging rCAG hits | d(CAG) DNA oligo TO-PRO-1 dye displacement, fluorescence | inhibition, % at 3 µM | hit rate 94% among 4,300 | shares compounds with rCAG binder | AID 652068;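 active means inhibition above its plate's cutoff, the mean test-well inhibition plus 3 SD, cut at about 4.8% in these data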;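 further: hits displace the dye from DNA and so lower well fluorescence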
# dCAG dye DR = disrupts DNA CAG TO-PRO-1 complex in dose response; shares compounds with rCAG binder; DNA CAG/GTC duplex TO-PRO-1 dye displacement fluorescence; IC50, µM; hit rate 20% among 250; in the data active means IC50 below about 10 µM
# A number is an active result; - = inactive; . = no result given.
SMILES,PG9 binder,NR2E3 ag-1,rCAG binder,Rev-erbA mod,NR2E3 ag-2,rCAG binder conf,dCAG dye counter,others
COCCn1c(=NC(=O)c2cc(-c3cccs3)nc3ccccc23)sc2cc(S(N)(=O)=O)ccc21,-,-,35.9,-,-,39.1,18.9,
CCC1CCCCN1C(=O)c1cccc(S(=O)(=O)Nc2cc(C(F)(F)F)ccc2Cl)c1 (stereo not given),-,-,36,-,-,56,16,
CCOC(=O)c1c(NC(=O)C2C3C=CC(C3)C2C(=O)O)sc2c1CCCC2 (stereo not given),-,-,37,-,-,50,11,dCAG dye DR=-
CS(=O)(=O)c1ccc2nc(NC(=O)c3ccccc3)sc2c1,-,-,-,-,-,.,.,
CCN(c1ccccc1)S(=O)(=O)c1ccc(C(=O)NC2CCCCC2)cc1,-,-,-,-,.,.,.,
COc1ccc(Cc2nnc(NC(=O)Nc3ccc(F)cc3)s2)cc1,-,-,-,-,-,.,.,
COc1ccc(Br)cc1C1CC(=O)N2CN(Cc3ccccc3)CSC2=C1C#N (stereo not given),-,-,37.7,-,-,-,12.6,
O=C(CSc1nc(O)cc(=O)[nH]1)Nc1ccc2c(c1)CCC2,-,-,48.8,-,-,-,6.0,
C(=NN=C1c2ccccc2-c2ccccc21)c1c[nH]c2ccccc12,-,-,35,-,.,39,20,
Cc1nc(NS(=O)(=O)c2ccc(Cl)s2)c2c3c(sc2n1)CCCC3,-,-,78,-,-,55,19,
CCOc1ccc(Nc2ccc(N)c(S(=O)(=O)O)c2)cc1,-,-,55.4,-,.,51.7,18.2,
Cc1c(CCC(=O)N2CCC[C@H]2C(=O)O)c(=O)oc2c(C)c3oc4c(c3cc12)CCCC4,-,-,37.6,-,-,58.1,18.6,dCAG dye DR=-
COc1ccc(C(=O)NC(=S)Nc2ccc(S(=O)(=O)Nc3cc(C)on3)cc2)cc1OC,-,-,34.7,-,-,36.3,6.5,
CS(=O)(=O)c1cnc2c(-c3ccc(F)cc3)cnn2c1N,-,-,-,-,-,.,.,
COc1ccc(C2/C(=C(\O)c3ccc4c(c3)OCCO4)C(=O)C(=O)N2Cc2cccnc2)cc1 (stereo not given),-,-,-,-,-,.,.,
CCOC(=O)c1c(C)[nH]c(C(=O)OCC(O)=C(C#N)c2nc3ccccc3[nH]2)c1C,-,-,42.1,-,.,-,14.3,
CS(=O)(=O)c1ccc2nc(NC(=O)c3ccc(NS(=O)(=O)c4cccc([N+](=O)[O-])c4)cc3)sc2c1,-,-,72,-,-,70,31,dCAG dye DR=9.4
CC(C)CC(C(=O)Nc1cccc(O)c1)N1C(=O)c2ccccc2C1=O (stereo not given),-,-,-,-,-,.,.,
CCOc1ccc(-c2nc(CCl)cs2)cc1,-,-,-,-,-,.,.,
COc1cc2c(c3c1c(=O)c1cccc(F)c1n3C)C=CC(C)(C)O2,-,.,-,-,.,.,.,
O=C(Nc1ccc(F)cc1)Nc1nnc(Cc2ccccc2)s1,-,-,42,-,-,-,15,
COc1cnc(N(C)C)nc1Sc1ccc(Cl)cc1,-,-,-,-,-,.,.,
CCC(C)c1ccc(C2C3=C(Nc4nc(N)[nH]c(=O)c42)c2ccccc2C3=O)cc1 (stereo not given),-,-,43.2,-,-,47.1,29.4,
COc1cccc(NC(=O)Nc2nnc(Cc3ccccc3)s2)c1,-,-,41,-,-,-,15,
Cc1[nH]n(-c2ccccc2)c(=O)c1/C=N/c1nn[nH]n1,-,-,-,-,-,.,.,
SMILES,PG9 binder,NR2E3 ag-1,rCAG binder,Rev-erbA mod,NR2E3 ag-2,rCAG binder conf,dCAG dye counter,others
CN(C)c1cc(C(F)(F)F)nc(-c2ccccn2)n1,-,-,-,-,-,.,.,
O/C(=C\c1nc2ccccc2[nH]1)c1cccs1,-,-,-,-,-,.,.,
Oc1ccc(/C=N/N(c2ccccc2)c2ccccc2)c(O)c1O,-,-,43,-,-,52,28,
CC(=O)C1=C(O)C(=O)N(c2cc(C(C)(C)C)on2)C1c1ccc(Br)cc1 (stereo not given),-,-,47,-,-,46,13,dCAG dye DR=-
Cc1cc2nc3c(=O)[nH]c(=O)nc-3n(C[C@@H](O)[C@@H](O)[C@@H](O)COP(=O)(O)O)c2cc1C,.,.,.,-,.,.,.,
Cc1ccc(S(=O)(=O)c2c(N)n(NC(=O)c3ccccc3C)c3nc4ccccc4nc23)cc1,-,-,36,-,-,36,13,
O=C(NCc1ccccc1)C(c1ccccc1)n1c(=O)c(-c2ccco2)nc2ccccc21 (stereo not given),-,.,-,-,.,.,.,
CO/N=C(/C(=O)N[C@H]1C(=O)N2C(C(=O)O)=C(COC(N)=O)CSC12)c1ccco1 (stereo not given in full),.,.,.,-,.,.,.,
COCc1[nH]nc2c1C(c1ccc(F)cc1)N(c1ccccc1)C2=O (stereo not given),-,.,-,-,.,.,.,
CC(CCc1ccccc1)NC(=O)COC(=O)c1cc(NS(=O)(=O)c2ccc(Cl)c([N+](=O)[O-])c2)ccc1O (stereo not given),-,-,46,-,-,43,12,
CC(=O)N(C(C)=O)c1ccc2c(c1)OCCO2,-,-,-,-,.,.,.,
O=Cc1cscc1[B-](F)(F)F,-,.,-,-,.,.,.,
O=C1NN(c2ccc(Cl)cc2)C(=O)/C1=C\c1ccc(-c2cccc(C(=O)O)c2)o1,-,-,97,-,.,66,28,
Cc1nc2nc(C)c(NS(=O)(=O)c3ccc(C4CCCCC4)cc3)c(=O)n2[nH]1,-,-,38.1,-,-,39.6,9.5,
NC(=O)c1c(NC(=O)C2CC=CCC2C(=O)O)sc2c1CCCCC2 (stereo not given),-,-,-,-,-,.,.,
Cc1c(Cl)cnc(NC(=O)COC(=O)[C@H](C)NC(=O)c2ccccc2)c1Cl,-,-,-,-,-,.,.,
O=C(NC(=S)Nc1ccc(S(=O)(=O)Nc2nccs2)cc1)c1ccc(F)cc1,-,-,52.9,-,-,37.9,13.8,
CCOC(=O)c1cc(-c2ccccc2)sc1NC(=O)C(C)OC(=O)c1ccncc1 (stereo not given),-,-,-,-,-,.,.,
COc1ccccc1S(=O)(=O)N(C)C[C@H]1OCc2cnnn2CCCC(=O)N([C@@H](C)CO)C[C@@H]1C,-,-,-,-,.,.,.,
Cc1noc(NS(=O)(=O)c2ccc(NC(=O)C(CC(C)C)N3C(=O)c4ccccc4C3=O)cc2)c1C (stereo not given),-,-,62.5,-,-,45.2,15.2,
Cc1onc(-c2c(F)cccc2Cl)c1C(=O)Nc1cc(S(=O)(=O)N2CCCCC2)ccc1O,-,-,52.1,-,.,36.3,12.2,
CC(C)(C)c1ccc(C(=O)N2CCC2(C)C(=O)NS(=O)(=O)c2ccc(C#N)cc2)cc1 (stereo not given),-,-,-,-,.,.,.,
CC(=O)C1=C(O)C(=O)N(c2cc(C(C)(C)C)on2)C1c1ccc(C(C)C)cc1 (stereo not given),.,-,.,.,-,.,.,
COC(=O)[C@]12C[C@H](CC(=O)NCc3cccs3)C(=O)N(CCc3ccc(OC)c(OC)c3)C1=C[C@H](C(C)(C)C)O[C@@H]2C,-,.,-,-,.,.,.,

# Assay outcomes (PubChem)
